According to ChEMBL document CHEMBL4513216, “Probing the Open Global Health Chemical Diversity Library for Multistage-Active Starting Points for Next-Generation Antimalarials” (ACS Infect Dis, 2020):

Assay: Toxicity liver stage against HepG2, at 10uM
Assay type: cell-based
Set-up: test concentration 10 uM, cell line HepG2-A16-CD81EGFP
Details: human, HepG2-A16-CD81EGFP cells; read-out: INHIBITION
How it was run: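 Uninfected HepG2-A16-CD81EGFP cells, 3 × 10^3 per well, 1536-well, plated on prespotted compound at 10 μM final, parasite-free screening media added to match infected plates; puromycin 10 μM positive, DMSO 0.5% negative; run in parallel with 48 h PbLuc assay at 37 °C, 5% CO2; viability by CellTiter-Glo luminescence, normalized to controls.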

| Compound | cytotoxicity at 10 µM [%] |
| --- | --- |
| CC(=O)N(C)Cc1ccccc1NCc1c(C)noc1C | 5.76 |
| Cc1ccccc1OCCn1cnc2oc(C)c(C(=O)O)c2c1=O | 11 |
| COCCOc1ccnc(-c2noc([C@@H]3CCCN3CC(C)C)n2)c1 | -8.64 |
| CCNC(=O)N1CC[C@@H](CC(=O)O)[C@@H](CC2=NCCc3ccccc32)C1 | 2.7 |
| Cc1ccc(Oc2ncccc2C(=O)O)c(C)c1 | 2.4 |
| COc1ccc(CN2CC(O)CN(C(=O)OCC(C)(C)C)CC2=O)cc1 (configuration not stated) | 2.55 |
| Cc1ccccc1-n1ncc2c(=O)n(CCN3CCCC3)cnc21 | -11.3 |
| O=C(CCn1ccc(=O)[nH]c1=O)N1CCC(Oc2ncccc2Cl)CC1 | 1.71 |
| Cc1oncc1C(=O)N1CC2CC1(C(=O)N1CCCC1)C2 | 4.91 |
| CO[C@H]1CCN(C(=O)c2cc(C)on2)[C@H]1Cc1ccncc1 | 1.2 |
| O=C(CC1CC1)N1C[C@@H]2CN(c3ccccc3)C(=O)[C@@H]2C1 | -1.48 |
| c1cc(CN2CCc3nc(N4CCOCC4)nc(NC4CC4)c3C2)co1 | 12 |
| CN(C)C(=O)CN1C[C@H]2CCN(C(=O)c3ccncc3)CC[C@H]2S1(=O)=O | -1.55 |
| CNC(=O)[C@@]12CCC3(CCN(C(=O)COC)CC3)[C@@H]1CN(S(C)(=O)=O)C2 | 4.53 |
| COCC1c2nnn(CC3CC3)c2CCN1C(=O)c1ccnnc1 (configuration not stated) | -7.44 |
| Cc1nc(C)c(C(=O)N2CCCC2(C)C(=O)NC2CCCC2)s1 (configuration not stated) | -1.13 |
| Cc1ccc(N(C)[C@@H]2CC[C@@H]3CN(C(=O)CC4CCOCC4)C[C@@H]32)nn1 | -1.79 |
| Cc1ccc(CNC(C)c2cc(F)ccc2N2CCN(C)CC2)o1 (configuration not stated) | 0.513 |
| O=C1NCCCCC1SCc1coc(-c2cccc(F)c2)n1 (configuration not stated) | 7 |
| Cn1nc2c(cc1=O)CN(CC1CCCCO1)CC2 (configuration not stated) | 2.58 |
| COc1ccc(-n2cc(CNC(=O)c3ccccn3)nn2)cc1 | -4.05 |
| CN(C)c1ccc(NC(=O)CN2CCS(=O)(=O)CC2)cn1 | 6.56 |
| CCOc1ccc(N(C)Cc2nnc(C3CC3)o2)cc1 | 8.17 |

| Compound | cytotoxicity at 10 µM [%] |
| --- | --- |
| CCC(CC)(CCCNC(=O)c1c(C)noc1C)C1OCCO1 | 1.98 |
| Cn1c(CS(=O)(=O)Cc2ccc(Cl)cc2)cc(=O)n(C)c1=O | 5.59 |
| Cn1c(N)nnc1SC1CCCN(c2ccccc2F)C1=O (configuration not stated) | -7.29 |
| CC(C)N(C)C(=O)C1CSCN1S(=O)(=O)c1cccs1 (configuration not stated) | -5.96 |
| Cc1cnn(CC(C)NCc2cc(=O)n3cc(C)ccc3n2)c1 (configuration not stated) | 3.89 |
| CCN(C(=O)C1=NN(c2ccccc2)C(=O)CN1)c1ccccc1 | 12 |
| COc1c(C2CCCN2c2ncnc3c2cnn3C)c(C)nn1C (configuration not stated) | 1.95 |
| CCN(CC(=O)NC)C(=O)c1sc(Cc2ccccc2)nc1C | -6.37 |
| CC1(NC(=O)CC2CCc3ccccc32)CCOCC1 (configuration not stated) | 0.995 |
| CC(C)(C)c1noc(CN2CCCC(CNS(N)(=O)=O)C2)n1 (configuration not stated) | 1.3 |
| CC(C)c1n[nH]c(C2CN(CC(=O)N(C)Cc3ccco3)CCO2)n1 (configuration not stated) | -5.92 |
| CCCn1nnnc1CSc1nccn1CC | -5.15 |
| O=C(c1ccoc1)N1CCC(NCc2ccccc2-n2ccnc2)CC1 | 5.89 |
| CNC(=O)C1CCN(C(=O)NCc2ccc(C)n2C)CC1 | -1.81 |
| COc1cc(CCNC(=O)NCCC2CCCO2)ccc1C (configuration not stated) | 9.92 |
| CCOCC(=O)N(Cc1ccccn1)Cc1ccccc1C | 3.21 |
| Cc1nc(CN2CCN(C(=O)c3ccc(=O)n(C)c3)CC2)cs1 | -2.95 |
| CC(C)c1cc(CNC(=O)NCc2cccc(N3CC=CC3)c2)on1 | 9.99 |
| CCCc1cc(NCCn2cccn2)n2ncnc2n1 | 5.28 |
| CCOC(=O)NCCC(=O)NC(C)(C)c1ccc2c(c1)OCCO2 | -0.418 |
| COc1cc(NCc2c(C)noc2C)c(C(=O)N(C)C)cc1OC | 6.85 |
| O=C(NCc1csc2ccccc12)NCC1(O)CCSC1 (configuration not stated) | 3.19 |
| c1ccc(N2CCC(NCCc3ccc(-n4cccn4)cc3)CC2)nc1 | 21.1 |

| Compound | cytotoxicity at 10 µM [%] |
| --- | --- |
| Cn1cnnc1-c1cncc(NCc2cccc3c2OC(C)(C)C3)c1 | 7.84 |
| O=C(C1CCN(c2ccnc3ccc(Br)cc23)CC1)N1CCOCC1 | 15.6 |
| Cn1ccc(C(=O)NCCOc2ccc3c(c2)CCC3)cc1=O | 3.68 |
| COCCCn1ccc(NS(=O)(=O)c2cc(C)c(F)cc2F)n1 | 20.1 |
| CCC(C)(NCc1nc(C)c(C)o1)c1nccs1 (configuration not stated) | -2.05 |
| Cc1noc(C)c1CC(=O)N1CCCC(n2ccnc2C)C1 (configuration not stated) | -4.49 |
| COc1ccccc1OC(C)CNC(=O)c1cnc[nH]1 (configuration not stated) | 1.57 |
| CC(C)N1Cc2cccc(NCC(=O)N(C)C3CCCCC3)c2C1 | 4.83 |
| FC(F)(F)C1CCCn2c(CNCc3ccsc3)nnc21 (configuration not stated) | 16.5 |
| COC1CCN(C(=O)c2c(Cl)c3ccccc3n2C)CC1 | 4.39 |
| CC(=O)Nc1nc(CN2CCCCC2Cn2cccn2)cs1 (configuration not stated) | -6.7 |
| Cc1oncc1C(=O)N1CCC2(CC1)C(c1cnn(C)c1)CC(=O)N2C (configuration not stated) | -75.6 |
| COc1cccc(Cn2ncnc2COC(C)C)c1 | -5.62 |
| CCCS(=O)(=O)N1CCC2(CCCN(Cc3cccc(F)c3F)C2=O)C1 (configuration not stated) | 10.3 |
| CCO[C@H]1COC[C@@H]1NC(=O)CCc1nc(-c2ccccc2)no1 | 15.8 |
| CCC(=O)Nc1cc(Cl)ccc1C(=O)N(C)Cc1noc(CC)n1 | 7.1 |
| Cc1ncsc1C(=O)N1CCCC(c2nccn2Cc2cscn2)C1 (configuration not stated) | -0.0612 |
| COc1ccc2c(=O)n(CC3CCCCN3C)ccc2c1OC (configuration not stated) | 3.19 |
| Cn1ccnc1C1CCN(CCC2CCOC2)CC1 (configuration not stated) | -4.06 |
| CC1(C)CN(S(=O)(=O)N2CCCC2)CC1c1ccccc1 (configuration not stated) | -0.71 |
| N#Cc1ccccc1CN1CCC(c2nccn2CC(N)=O)CC1 | -8.61 |
| CCC(NC(=O)CC1CCN(CC)CC1)c1cn2cccnc2n1 (configuration not stated) | 2.46 |
| CCc1ccccc1NC(=O)c1cccc(N(C)S(C)(=O)=O)c1C | -4.68 |

| Compound | cytotoxicity at 10 µM [%] |
| --- | --- |
| COc1ccccc1OCc1cc(C(=O)N2C[C@@H](C)O[C@@H](C)C2)n[nH]1 | -4.91 |
| Cc1cc(C2CCC2)nc(N(C)Cc2cnccn2)n1 | -1.86 |
| CN(Cc1cc2n(n1)CCNC2)Cc1n[nH]c2c1CCC2 | 5.04 |
| NC(=O)N1CCCC(C(=O)NCCc2nc(Cc3ccccc3)no2)C1 (configuration not stated) | 8.5 |
| COCC1CCCCN1C(=O)c1cc(-c2cccc(OC)c2)n[nH]1 (configuration not stated) | 9.34 |
| O=C1CCC2(CCN(Cc3cc(F)ccc3Cl)CC2)CN1C1CCCC1 | 53.1 |
| Nc1cc2c(nn1)CCN(C(=O)c1cccc3c1OCO3)C2 | -8.08 |
| Cc1nn(C)c(C)c1C1CCCN1C(=O)CCCNc1ncccn1 (configuration not stated) | -3.43 |
| c1ncc2c(n1)CN(Cc1nc(-c3ccsc3)no1)CC2 | -4.77 |
| CCCc1nc(C(C)(C)NC(=O)C2CC(=O)N(C3CCCC3)C2)no1 (configuration not stated) | -0.734 |
| CC(C)c1n[nH]c(C2CN(C(=O)CCc3cscn3)CCO2)n1 (configuration not stated) | -1.51 |
| Cc1ncsc1C(=O)N(C)Cc1ccccc1 | -6.92 |
| Cc1nc(CN2CCCC(NCc3cccc(C(N)=O)c3)C2)no1 (configuration not stated) | -14.5 |
| CC1CN(Cc2ccc(-n3cccn3)cc2)CCO1 (configuration not stated) | -7.18 |
| Cc1ccc(-c2nc(CN3CCCC3Cn3cncn3)cs2)o1 (configuration not stated) | -7.88 |
| CCc1cnc(CN2CCC(N(Cc3noc(CC)n3)C(C)=O)C2)o1 (configuration not stated) | -4.17 |
| CC(NC(=O)NCCn1ccnc1)c1ccc2c(c1)CCC(=O)N2 (configuration not stated) | -18.1 |
| CCN1CCN(c2ccc(CNC(=O)c3cnn(C)c3C)cn2)CC1 | -11.1 |
| CCN(Cc1cccc2c1OCO2)C(=O)Nc1cn[nH]c1 | -17.2 |
| Cc1occc1C(=O)N1CCCC(c2nncn2C)C1 (configuration not stated) | -16 |
| COc1ccc(C2CCCN2C(=O)Nc2ccc(OC)nc2)cc1 (configuration not stated) | 2.58 |
| Cc1cc(C)n(CC2CCCCN2CC(=O)N(C)Cc2ccco2)n1 (configuration not stated) | -9.75 |
| Cc1cc(NC(=O)C(C)N2CCN(c3nc(C)ns3)CC2)on1 (configuration not stated) | -9.48 |

| Compound | cytotoxicity at 10 µM [%] |
| --- | --- |
| CCNC(=O)N1CCN(C(=O)c2cc(Cl)cc3cccnc23)CC1 | -9.62 |
| CC(NC(=O)NCCCN(C)S(C)(=O)=O)c1cccc(Cl)c1 (configuration not stated) | 3.44 |
| Cc1cn2nc(N3CCCC3Cn3nc(C)cc3C)sc2n1 (configuration not stated) | -1.32 |
| COc1ccc(CN2CCCC(Cn3nc(C)nc3C)C2)cc1F (configuration not stated) | -0.409 |
| CC(C)NC(=O)c1sc2ccccc2c1C1CCC(CN)CC1 (configuration not stated) | -3.28 |
| CN1CC(=O)N(c2cccc(F)c2)CC12CCN(Cc1cncn1C)C2 (configuration not stated) | -0.791 |
| Cc1ncnc2c1CCN(c1ccccn1)CC2 | -157 |
| Cn1cc(CN2CCCC23CCN(C(=O)c2ccsc2)CC3)cn1 | 0.993 |
| CC(C)NC(=O)C1CN(Cc2ccc(F)cc2)CC12CCOCC2 (configuration not stated) | 3.86 |
| O=C(NCc1ccccn1)[C@]12COC[C@H]1CN(Cc1ccsc1)C2 | 4.91 |
| O=C(Nc1cccnc1)[C@H]1CN(Cc2nccs2)C[C@H]2OCC[C@@H]12 | 2.88 |
| Cc1noc(C)c1-c1nc(C2CCCNC2)ccc1CO (configuration not stated) | -21.3 |
| CCC(=O)N1CCC2(CC1)CN(CCO)Cc1ccccc12 | 5.23 |
| Cc1nc(C)n(CC2CN(Cc3ccncc3)Cc3nccn3C2)n1 (configuration not stated) | -142 |
| CN1CCC(c2nc3ccc(-c4ccccc4)cn3n2)CC1 | -5.29 |
| c1c[nH]c(CN2CCC3(CC2)COCCN(CCN2CCCC2)C3)c1 | -3.86 |
| CN(C)Cc1cn2c(n1)CN(C(=O)Cc1ccsc1)CC2 | -136 |
| O=C1Nc2ccccc2C12CCN(c1nccs1)CC2 | -0.449 |
| c1cnc2[nH]c(C3CCCNC3)c(CN3CCCOCC3)c2c1 (configuration not stated) | -1.43 |
| c1ccc(OC2C[C@@H]3CN(Cc4cnccn4)C[C@@H]3C2)cc1 (some centres not stated) | -5.92 |
